Measured values from ChEMBL document CHEMBL3580633, “Benzoxaborole antimalarial agents. Part 4. Discovery of potent 6-(2-(alkoxycarbonyl)pyrazinyl-5-oxy)-1,3-dihydro-1-hydroxy-2,1-benzoxaboroles” (J Med Chem, 2015).

Experiments:
Plasmodium berghei [1] = assay: Antiplasmodial activity against Plasmodium berghei infected in Swiss Webster mouse assessed as mouse survival at 11 mg/kg, po dosed once daily for 4 consecutive days beginning 1 hr after initial infection and measured on day 12 post infection by Giemsa staining method; assay type: functional
Outline: (§1)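 Female Swiss Webster mice (about 20 g) infected ip with 6 × 10^6 P. berghei-infected erythrocytes. Oral gavage once daily for 4 days, starting 1 h after infection. Vehicle PEG300/propylene glycol/water (55/25/20 by weight). Giemsa-smear parasitemia counted daily from day 4. Mice euthanised above 50% parasitemia. Survival followed to day 21, 5 mice per dose, chloroquine 30 mg/kg as reference.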

[2] = Stability in mouse liver microsomes assessed as compound remaining at 1 uM incubated for 1 hr in presence of NADPH by LC/MS/MS method; assay type: ADME
Outline: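 Compound at 1 μM final (from a 1 mg/mL DMSO stock) was incubated with mouse or human liver microsomes (0.5 mg/mL protein) in 100 mM potassium phosphate, pH 7.4, at 37 °C with shaking, with or without 1 mM NADPH. Samples were taken over 0–120 min and tested in duplicate. Reactions were quenched with cold acetonitrile plus internal standard and analyzed by LC/MS/MS.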

[3] = AUC (0 to infinity) in CD1 mouse at 5 mg/kg, po by HPLC coupled to tandem mass spectrometry; assay type: ADME, organism-based; set-up: dose 5 mg/kg, route oral, time infinity; conditions: in vivo
Outline: (§2)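 Adult female CD-1 mice received 5 mg/kg by both the iv and the oral-gavage route. Two vehicles were used: PEG 400/dimethylacetamide/water (45/10/45, pH 5.8), or PEG 300/propylene glycol/water (55/25/20, pH 5.9). Blood samples were collected and drug was quantified by HPLC-tandem MS.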

Mus musculus [4] = assay: Oral bioavailability in CD1 mouse at 5 mg/kg by HPLC coupled to tandem mass spectrometry; assay type: ADME, organism-based; conditions: in vivo; outline: as §2
[5] = Terminal half life in CD1 mouse at 5 mg/kg, iv by HPLC coupled to tandem mass spectrometry; assay type: ADME, organism-based; conditions: in vivo, read-out: beta t1/2 (converted); outline: as §2
Mus musculus [6] = assay: Tmax in CD1 mouse assessed as 5-(1-hydroxy-1,3-dihydrobenzo[c][1,2]oxaborol-6-yloxy)pyrazine-2-carboxylic acid level at 5 mg/kg, po by HPLC coupled to tandem mass spectrometry; assay type: ADME, organism-based; conditions: in vivo
Outline: (§3)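 The parent ester was given to adult female CD-1 mice at 5 mg/kg, iv or by oral gavage, in PEG 400/dimethylacetamide/water (45/10/45, pH 5.8). Blood was sampled, and the acid formed from the ester in vivo was quantified by HPLC-tandem MS to derive its PK parameters.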

Mus musculus [7] = assay: AUC (0 to infinity) in CD1 mouse assessed as 5-(1-hydroxy-1,3-dihydrobenzo[c][1,2]oxaborol-6-yloxy)pyrazine-2-carboxylic acid level at 5 mg/kg, po by HPLC coupled to tandem mass spectrometry; assay type: ADME, organism-based; set-up: dose 5 mg/kg, route oral, time infinity; conditions: in vivo; outline: as §3
Mus musculus [8] = assay: Terminal half life in CD1 mouse assessed as 5-(1-hydroxy-1,3-dihydrobenzo[c][1,2]oxaborol-6-yloxy)pyrazine-2-carboxylic acid level at 5 mg/kg, po by HPLC coupled to tandem mass spectrometry; assay type: ADME, organism-based; conditions: in vivo; outline: as §3
Mus musculus [9] = assay: Terminal half life in CD1 mouse assessed as 5-(1-hydroxy-1,3-dihydrobenzo[c][1,2]oxaborol-6-yloxy)pyrazine-2-carboxylic acid level at 5 mg/kg, iv by HPLC coupled to tandem mass spectrometry; assay type: ADME, organism-based; conditions: in vivo; outline: as §3
Plasmodium berghei [10] = assay: Antiplasmodial activity against Plasmodium berghei infected in Swiss Webster mouse assessed as mouse survival at 100 mg/kg, po dosed once daily for 4 consecutive days beginning 1 hr after initial infection and measured on day 13 post infection by Giemsa staining method; assay type: functional; outline: as §1
Plasmodium berghei [11] = assay: Antiplasmodial activity against Plasmodium berghei infected in Swiss Webster mouse assessed as mouse survival at 100 mg/kg, po dosed once daily for 4 consecutive days beginning 1 hr after initial infection and measured on day 14 post infection by Giemsa staining method; assay type: functional; outline: as §1
Plasmodium berghei [12] = assay: Antiplasmodial activity against Plasmodium berghei infected in Swiss Webster mouse assessed as mouse survival at 100 mg/kg, po dosed once daily for 4 consecutive days beginning 1 hr after initial infection and measured on day 15 post infection by Giemsa staining method; assay type: functional; outline: as §1
Plasmodium berghei [13] = assay: Antiplasmodial activity against Plasmodium berghei infected in Swiss Webster mouse assessed as mouse survival at 3 mg/kg, po dosed once daily for 4 consecutive days beginning 1 hr after initial infection and measured on day 9 post infection by Giemsa staining method
[14] = Cmax in CD1 mouse at 30 mg/kg, po by HPLC coupled to tandem mass spectrometry; assay type: ADME, organism-based; set-up: dose 30 mg/kg, route oral; conditions: in vivo
Outline: (§4)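 Adult female CD-1 mice were dosed 10 mg/kg by iv injection or 30 mg/kg by oral gavage, with the compound in 100% saline. Blood samples were collected and drug content was measured by HPLC-tandem MS.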

[15] = Tmax in CD1 mouse at 30 mg/kg, po by HPLC coupled to tandem mass spectrometry; assay type: ADME, organism-based; conditions: in vivo; outline: as §4
[16] = AUC (0 to 2 hrs) in CD1 mouse at 30 mg/kg, po by HPLC coupled to tandem mass spectrometry; assay type: ADME, organism-based; set-up: dose 30 mg/kg, time < 2 hr, route oral; conditions: in vivo; outline: as §4
Mus musculus [17] = assay: Oral bioavailability in CD1 mouse at 30 mg/kg by HPLC coupled to tandem mass spectrometry; assay type: ADME, organism-based; conditions: in vivo; outline: as §4
[18] = Volume of distribution at steady state in CD1 mouse at 10 mg/kg, iv by HPLC coupled to tandem mass spectrometry; assay type: ADME, organism-based; conditions: in vivo, read-out: Vdss; outline: as §4
[19] = AUC (0 to infinity) in CD1 mouse at 10 mg/kg, iv by HPLC coupled to tandem mass spectrometry; assay type: ADME, organism-based; set-up: dose 10 mg/kg, route intravenous, time infinity; conditions: in vivo; outline: as §4
[20] = Terminal half life in CD1 mouse at 10 mg/kg, iv by HPLC coupled to tandem mass spectrometry; assay type: ADME, organism-based; conditions: in vivo, read-out: beta t1/2 (converted); outline: as §4
Plasmodium berghei [21] = assay: Antiplasmodial activity against Plasmodium berghei infected in Swiss Webster mouse assessed as mouse survival at 200 mg/kg, po dosed once daily for 4 consecutive days beginning 1 hr after initial infection and measured on day 4 post infection by Giemsa staining method; assay type: functional; outline: as §1
Plasmodium berghei [22] = assay: Antiplasmodial activity against Plasmodium berghei infected in Swiss Webster mouse assessed as mouse survival at 200 mg/kg, po dosed once daily for 4 consecutive days beginning 1 hr after initial infection and measured on day 5 post infection by Giemsa staining method; assay type: functional; outline: as §1
Plasmodium berghei [23] = assay: Antiplasmodial activity against Plasmodium berghei infected in Swiss Webster mouse assessed as mouse survival at 200 mg/kg, po dosed once daily for 4 consecutive days beginning 1 hr after initial infection and measured on day 6 post infection by Giemsa staining method; assay type: functional; outline: as §1
Plasmodium berghei [24] = assay: Antiplasmodial activity against Plasmodium berghei infected in Swiss Webster mouse assessed as mouse survival at 200 mg/kg, po dosed once daily for 4 consecutive days beginning 1 hr after initial infection and measured on day 7 post infection by Giemsa staining method; assay type: functional; outline: as §1
Plasmodium berghei [25] = assay: Antiplasmodial activity against Plasmodium berghei infected in Swiss Webster mouse assessed as mouse survival at 200 mg/kg, po dosed once daily for 4 consecutive days beginning 1 hr after initial infection and measured on day 9 post infection by Giemsa staining method; assay type: functional; outline: as §1
Plasmodium berghei [26] = assay: Antiplasmodial activity against Plasmodium berghei infected in Swiss Webster mouse assessed as mouse survival at 200 mg/kg, po dosed once daily for 4 consecutive days beginning 1 hr after initial infection and measured on day 10 post infection by Giemsa staining method; assay type: functional; outline: as §1

COC(=O)c1cnc(Oc2ccc3c(c2)B(O)OC3)cn1
survival at 11 mg/kg (Plasmodium berghei [1]): 0%
Stability [2]: 0%
AUC(0-inf) [3]: 100 ng·h/mL
F (Mus musculus [4]): 23%
half-life [5]: 18 min
Tmax (Mus musculus [6]): 15 min
AUC (Mus musculus [7]): 610 ng·h/mL
beta t1/2 (Mus musculus [8]): 90 min
beta t1/2 (Mus musculus [9]): 7.8 min
survival at 100 mg/kg (Plasmodium berghei [10]): 60%
survival at 100 mg/kg (Plasmodium berghei [11]): 40%
survival at 100 mg/kg (Plasmodium berghei [12]): 40%
survival at 3 mg/kg (Plasmodium berghei [13]): 40%

O=C(O)c1cnc(Oc2ccc3c(c2)B(O)OC3)cn1
survival at 11 mg/kg (Plasmodium berghei [1]): 0%
Cmax [14]: 19500 ng/mL
Tmax [15]: 15 min
AUC(0-t) at 2 h [16]: 8620 ng·h/mL
F (Mus musculus [17]): 67%
Vd [18]: 0.848 L/kg
AUC(0-inf) [19]: 4300 ng·h/mL
half-life [20]: 66 min

NC(=O)c1cnc(Oc2ccc3c(c2)B(O)OC3)cn1
survival at 200 mg/kg (Plasmodium berghei [21]): 100%
survival at 200 mg/kg (Plasmodium berghei [22]): 100%
survival at 200 mg/kg (Plasmodium berghei [23]): 100%
survival at 200 mg/kg (Plasmodium berghei [24]): 100%
survival at 200 mg/kg (Plasmodium berghei [25]): 40%
survival at 200 mg/kg (Plasmodium berghei [26]): 0%
Stability [2]: 97%
AUC(0-inf) [3]: 2290 ng·h/mL
F (Mus musculus [4]): 99%
half-life [5]: 24 min
